Where “and” joins values, the source holds several entries; their conditions need not be identical. Equal values may be shown once. Calls of active or inactive are those of the source.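 The calls were made as follows: active = compounds lowering cell viability with a fitted IC50 within ten times their top tested dose; inconclusive = flat viability loss of 30 to 70 percent, or poor fit; inactive = the rest.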
Tested on: not listed separately
Assay: toxicity in U2OS HRE-luc reporter cells, dose response, cytotoxicity control for HIF pathway activator project, cell-based, dry powder, set 7 (AID 493249)
Conditions: U2OS HRE-luc cells, viability toxicity counter-screen, CellTiter-Glo; at 38 µM (top of the series)
Summary of the method: (§1)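 measured by = CellTiter-Glo luminescence | assay system = human osteosarcoma U2OS cells stably expressing 3×HRE-luciferase reporter | medium = phenol red-free DMEM, 10% FBS, no hygromycin | incubation = 24 h cell attachment, then 24 h compound exposure, 37 °C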
With c1ccc(-c2cccc(CNc3nc(-c4ccccn4)nnc3-c3ccccc3)c2)cc1 the activity change, negative = toxicity was -2.36% (inactive). With O=C(NCc1ccccc1)c1cc(-c2ccccc2)on1 the activity change, negative = toxicity was -7.7% (inactive). With O=C(c1cc(-c2ccccc2)on1)N1CCC(N2CCCC2)CC1 the activity change, negative = toxicity was -8.3% (inactive). In the case of O=C(NCCCO)c1cc(-c2ccccc2)on1, the activity change, negative = toxicity is reported as -3.27% (inactive). In the case of c1ccc(-c2nnc(-c3ccccn3)nc2NCCCN2CCOCC2)cc1, the activity change, negative = toxicity is reported as 11% (inactive). In the case of c1ccc(-c2nnc(-c3ccccn3)nc2NCC2CC2)cc1, the activity change, negative = toxicity is reported as 8.28% (inactive). With O=C(NCCN1CCOCC1)c1cc(-c2ccccc2)on1 the activity change, negative = toxicity was -16.1% (inactive). In the case of CCCCNC(=O)c1cc(-c2ccccc2)on1, the activity change, negative = toxicity is reported as -11.5% (inactive). For O=C(NCCCCO)c1cc(-c2ccccc2)on1, the activity change, negative = toxicity was -16.3% (inactive). In the case of CC(C)(C)OC(=O)N1CCN(Cc2ccc(O)c3ncccc23)CC1, the activity change, negative = toxicity is reported as 6.17% (inactive). For COc1cccc(CNc2nc(-c3ccccn3)nnc2-c2ccccc2)c1, the activity change, negative = toxicity was -14.9% (inactive). In the case of O=C(Nc1cn2ccccc2n1)c1cc(-c2ccccc2)on1, the activity change, negative = toxicity is reported as -3.68% (inactive). For c1ccc(-c2nnc(-c3ccccn3)nc2NCCN2CCOCC2)cc1, the activity change, negative = toxicity was -9.28% (inactive). In the case of CN1CCN(C(=O)c2cc(-c3ccccc3)on2)CC1, the activity change, negative = toxicity is reported as 3.42% (inactive). For CN1CCN(c2nc(-c3ccccn3)nnc2-c2ccccc2)CC1, the activity change, negative = toxicity was -13.4% (inactive). In the case of Cn1c(-c2ccccc2)cnc1NC(=O)c1cc(-c2ccccc2)on1, the activity change, negative = toxicity is reported as -8.92% (inactive). For O=C(c1cc(-c2ccccc2)on1)N1CCc2cccnc21, the activity change, negative = toxicity was -7.75% (inactive). For O=C(NC1CCc2ccccc2C1)c1cc(-c2ccccc2)on1 (stereo not given), the activity change, negative = toxicity was -10.6% (inactive). With OCCCNc1nc(-c2ccccn2)nnc1-c1ccccc1 the activity change, negative = toxicity was 4.98% (inactive). With Cn1c(NC(=O)c2cc(-c3ccccc3)on2)nc2ccccc21 the activity change, negative = toxicity was -0.865% (inactive). In the case of O=C(Nc1ncc(-c2ccccc2)o1)c1cc(-c2ccccc2)on1, the activity change, negative = toxicity is reported as 1.41% (inactive). In the case of O=C(Nc1nc(-c2ccccc2)cs1)c1cc(-c2ccccc2)on1, the activity change, negative = toxicity is reported as 13.9% (inactive). For Clc1cccc(CNc2nc(-c3ccccn3)nnc2-c2ccccc2)c1, the activity change, negative = toxicity was 2.17% (inactive). For Cc1cccc(CNc2nc(-c3ccccn3)nnc2-c2ccccc2)c1, the activity change, negative = toxicity was -16.7% (inactive). With c1ccc(-c2nnc(-c3ccccn3)nc2N2CCC(C3CCCCC3)C2)cc1 (stereo not given) the activity change, negative = toxicity was 14.5% (inactive). In the case of CC(C)(C)CCNc1nc(-c2ccccn2)nnc1-c1ccccc1, the activity change, negative = toxicity is reported as -13% (inactive) and -32.8% (inactive). With Oc1ccc(CN2CCC(Cc3ccccc3)CC2)c2cccnc12 the activity change, negative = toxicity was -14.5% (inactive). In the case of C[C@@H](Nc1nc(-c2ccccn2)nnc1-c1ccccc1)c1ccccc1, the activity change, negative = toxicity is reported as -13.6% (inactive). With Cc1ccc(CNC(=O)c2cc(-c3ccccc3)on2)cc1 the activity change, negative = toxicity was 1.57% (inactive).

Tested on: U2OS HRE-luc cells, viability toxicity counter-screen, CellTiter-Glo
Assay: as above
Conditions: not given
Summary of the method: as §1
With c1ccc(-c2nnc(-c3ccccn3)nc2Nc2nc3ccccc3s2)cc1 the IC50 was > 38 µM (inactive). For c1ccc(-c2nnc(Nc3nc(-c4ccccn4)nnc3-c3ccccc3)s2)cc1, the IC50 was > 38 µM (inactive). With c1ccc(-c2csc(Nc3nc(-c4ccccn4)nnc3-c3ccccc3)n2)cc1 the IC50 was > 38 µM (inactive). In the case of c1ccc(-c2nnc(-c3ccccn3)nc2NCc2ccccn2)cc1, the IC50 is reported as > 38 µM (inactive). In the case of O=C(c1cc(-c2ccccc2)on1)N1CCN(c2ccncc2)CC1, the IC50 is reported as > 38 µM (inactive). In the case of CC1CN(Cc2ccc(O)c3ncccc23)CC(C)O1 (stereo not given), the IC50 is reported as > 38 µM (inactive). In the case of c1ccc(-c2nnc(-c3ccccn3)nc2N2CCN(c3ccncc3)CC2)cc1, the IC50 is reported as > 38 µM (inactive). In the case of c1ccc(-c2nnc(-c3ccccn3)nc2N2CCC(N3CCOCC3)CC2)cc1, the IC50 is reported as > 38 µM (inactive). For Oc1ccc(CN2CCC3CCCCC3C2)c2cccnc12 (stereo not given), the IC50 was > 38 µM (inactive). For O=C(NCCN1CCCCC1)c1cc(-c2ccccc2)on1, the IC50 was > 38 µM (inactive). Cn1c(-c2ccccc2)cnc1Nc1nc(-c2ccccn2)nnc1-c1ccccc1 gave an IC50 of 34.8 µM.
